Source: ChEMBL document CHEMBL1212790, “Triclosan resistance of Pseudomonas aeruginosa PAO1 is due to FabV, a triclosan-resistant enoyl-acyl carrier protein reductase” (2010)
≈ marks a conversion by molar mass, not a printed value. Calls of active or inactive are those of the source. The calls are words filed in the database; no cut-off is given here.

Legend:
[1] = test system: Escherichia coli; assay: Antibacterial activity against Escherichia coli W3110 containing pZL16 expressing sPseudomonas aeruginosa fabV gene assessed as microbial growth inhibition; type: functional
How it was run: (§1)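 Triclosan MIC on LB agar plates carrying serial dilutions of triclosan; cells plated and plates incubated at 37°C. MIC taken as the triclosan concentration of the first plate without growth. E. coli hosts (W3110, MG1655) carried pBluescript SK(+)-derived plasmids encoding fabV or fabI, or the empty vector.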

[2] = test system: Pseudomonas aeruginosa; assay: Antibacterial activity against Pseudomonas aeruginosa PA0272 lacking fabI assessed as microbial growth inhibition
[3] = test system: Pseudomonas aeruginosa; assay: Inhibition of Pseudomonas aeruginosa PA0170 fabV assessed as reduction of Enoyl-[acyl-carrier-protein] reductase activity at 15 ug/ml
How it was run: (§2)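 Cell-extract ENR assay (70 μl) in 0.1 M sodium phosphate pH 7.5 with 0.1 mM NADH and 2 μg of cell extract. Started with 100 μM trans-2-decenoyl-ACP, with or without 15 μg/ml triclosan. NADH-dependent activity followed as the drop in A340. Means plus standard deviations of three experiments.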

[4] = test system: Pseudomonas aeruginosa; assay: Antibacterial activity against Pseudomonas aeruginosa PA01 assessed as microbial growth inhibition; type: functional
[5] = target: T1, Enoyl-[acyl-carrier-protein] reductase [NADH] FabI (Pseudomonas aeruginosa) (UniProt Q9ZFE4); assay: Inhibition of Pseudomonas aeruginosa fabI activity assessed as conversion of 3-hydroxydecanoyl-ACP to trans-2-decenoyl-ACP at 10 ug/ml in presence of 2.5 M urea
T1 sequence (whole entry): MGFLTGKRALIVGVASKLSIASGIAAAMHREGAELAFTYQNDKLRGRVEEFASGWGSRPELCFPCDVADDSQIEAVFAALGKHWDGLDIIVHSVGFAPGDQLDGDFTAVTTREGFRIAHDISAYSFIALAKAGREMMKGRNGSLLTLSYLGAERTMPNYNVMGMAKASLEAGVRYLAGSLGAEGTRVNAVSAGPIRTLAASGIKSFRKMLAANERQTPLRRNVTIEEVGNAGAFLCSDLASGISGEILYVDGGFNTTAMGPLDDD
How it was run: (§3)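 3-Hydroxydecanoyl-ACP dehydrated to trans-2-decenoyl-ACP with E. coli FabZ, then split into tubes holding dried triclosan (added from an ethanol stock and dried down). Purified His-tagged PaFabV or PaFabI added; reduction in 0.1 M sodium phosphate pH 7.0 with NADH, 1 h. Products resolved by conformationally sensitive PAGE with 2.5 M urea and Coomassie staining.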

[6] = test system: Pseudomonas aeruginosa; assay: Antibacterial activity against Pseudomonas aeruginosa PA0170 lacking fabV gene assessed as microbial growth inhibition
[7] = target: T1, Enoyl-[acyl-carrier-protein] reductase [NADH] FabI (Pseudomonas aeruginosa); assay: Inhibition of Pseudomonas aeruginosa PAO272 fabI assessed as reduction of Enoyl-[acyl-carrier-protein] reductase activity at 15 ug/ml; how it was run: as §2
[8] = target: T1, Enoyl-[acyl-carrier-protein] reductase [NADH] FabI (Pseudomonas aeruginosa); assay: Inhibition of Pseudomonas aeruginosa PAO272 fabI assessed as reduction of [1-14C]acetate incorporation into phospholipids
[9] = test system: Escherichia coli; assay: Antibacterial activity against Escherichia coli MG1655 containing pZL19 expressing Escherichia coli fabI gene assessed as microbial growth inhibition; type: functional; how it was run: as §1
[10] = test system: Pseudomonas aeruginosa; assay: Inhibition of wild type Pseudomonas aeruginosa ENR assessed as reduction of [1-14C]acetate incorporation into phospholipids
[11] = test system: Escherichia coli; assay: Antibacterial activity against Escherichia coli W3110 containing empty vector pBluescript at 37 deg C; type: functional; how it was run: as §1
[12] = test system: Escherichia coli; assay: Antibacterial activity against Escherichia coli MG1655 pZL16 expressing Pseudomonas aeruginosa fabV gene assessed as microbial growth inhibition; type: functional; how it was run: as §1
[13] = test system: Pseudomonas aeruginosa; assay: Inhibition of Pseudomonas aeruginosa PA0170 fabV assessed as reduction of [1-14C]acetate incorporation into phospholipids
[14] = test system: Escherichia coli; assay: Antibacterial activity against Escherichia coli MG1655 pZL17 expressing Pseudomonas aeruginosa fabI gene assessed as microbial growth inhibition; type: functional; how it was run: as §1
[15] = test system: Escherichia coli; assay: Antibacterial activity against Escherichia coli W3110 containing pZL19 expressing sEscherichia coli fabI gene assessed as microbial growth inhibition; type: functional; how it was run: as §1
[16] = test system: Pseudomonas aeruginosa; assay: Inhibition of wild type Pseudomonas aeruginosa ENR at 15 ug/ml; how it was run: as §2
[17] = test system: Escherichia coli; assay: Antibacterial activity against Escherichia coli MG1655 containing empty vector pBluescript assessed as microbial growth inhibition; type: functional; how it was run: as §1
[18] = test system: Escherichia coli; assay: Antibacterial activity against Escherichia coli W3110 containing pZL17 expressing Pseudomonas aeruginosa fabI gene assessed as microbial growth inhibition; type: functional; how it was run: as §1
[19] = test system: Pseudomonas aeruginosa; assay: Inhibition of Pseudomonas aeruginosa fabV activity assessed as conversion of […] at 1000 ug/ml in presence of 2.5 M urea; how it was run: as §3
[20] = test system: Pseudomonas aeruginosa; assay: Activity of Pseudomonas aeruginosa PA0170 fabV in presence of 100 uM NADH
How it was run: (§4)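 Cell extracts (2 μg) of the P. aeruginosa deletion strains (PAO170 ΔfabV, PAO272 ΔfabI) were assayed for NADH-dependent enoyl-ACP reductase activity in 70 μl of 0.1 M sodium phosphate pH 7.5 with 0.1 mM NADH. Reactions were started with 100 μM trans-2-decenoyl-ACP and run with or without 15 μg/ml triclosan. Values are means plus standard deviations of three experiments.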

[21] = compound: C/C=C/C(=O)SCCNC(=O)CCNC(=O)[C@@H](O)C(C)(C)COP(=O)(O)OP(=O)(O)OC[C@H]1O[C@@H](n2cnc3c(N)ncnc32)[C@H](O)[C@@H]1OP(=O)(O)O; assay: Inhibition of Pseudomonas aeruginosa PAO272 fabI in presence of 100 uM NADH; how it was run: as §4

For `Oc1cc(Cl)ccc1Oc1ccc(Cl)cc1Cl` [TRICLOSAN], the MIC [1] was over 2000 µg/mL, the MIC [2] was over 2000 µg/mL and the inhibition [3] was 15%. The MIC [4] was over 2000 µg/mL, the inhibition [5] was “Active” and the MIC [6] was 1 µg/mL (≈ 3.45 µM). The inhibition [7] was “inactive”, the inhibition [8] was “inactive” and the MIC [9] was 3 µg/mL (≈ 10.4 µM). For the same molecule, the inhibition [10] was “inactive”, the MIC [11] was 0.2 µg/mL (≈ 0.691 µM) and the MIC [12] was over 2000 µg/mL. For the same molecule, the inhibition [13] was “Active”, the MIC [14] was 4 µg/mL (≈ 13.8 µM) and the MIC [15] was 3 µg/mL (≈ 10.4 µM). For the same molecule, the inhibition [16] was 29%, the MIC [17] was 0.2 µg/mL (≈ 0.691 µM) and the MIC [18] was 4 µg/mL (≈ 13.8 µM). For the same molecule, the inhibition [19] was “inactive”.

`C/C=C/C(=O)SCCNC(=O)CCNC(=O)[C@@H](O)C(C)(C)COP(=O)(O)OP(=O)(O)OC[C@H]1O[C@@H](n2cnc3c(N)ncnc32)[C@H](O)[C@@H]1OP(=O)(O)O` was tested, and the Km [20] was 704 µM and the Vmax [20] was 7.9 nmol/min/mg.

B1: Enoyl-[acyl-carrier-protein] reductase [NADH] FabI (Pseudomonas aeruginosa), Q9ZFE4 (protein)
chain: T1 sequence (whole entry)
Molecule B1 has a Km [21] of 4.7 µM and a Vmax [21] of 1.5 nmol/min/mg.
